Results from PMC10984326 (Chemistry & biodiversity, 2023).

Assays:
A375 cells [1] = test: Wound-healing; assay type: cell-based, human; details: for Inhibition of migration of A375 cells: after 20, 48 and 54 h, 7b 3.5 μM, 7c 4.3 μM
A375 cells [2] = test: Flow cytometry analysis of cell cycle; assay type: cell-based, human; details: for Cell cycle arrest: 5 x IC50; for Sub-G1 DNA content relative to control: 72 h, 5 x IC50 (7b 17.5 μM, 7c 21.5 μM), vs 0.2% DMSO
[3] = test system: Human primary dermal fibroblasts; test: MTT cell viability assay, non-cancerous fibroblasts; assay type: cell-based; details: IC50 of cancer cells compared with IC50 of human fibroblasts
Method in brief: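 Primary dermal fibroblasts were grown in fibroblast basal medium with low-serum growth supplement at 37°C, 5% CO2. Cells were seeded at 2×10^3/well, and after 24 h were exposed for 72 h to test compound (DMSO solution, up to 10 μM) or 0.1% DMSO. MTT was added for 4 h and the formazan dissolved in DMSO, with absorbance at 540 nm. IC50 came from non-linear regression, and SI from comparing A375 and 35404 IC50s with fibroblast IC50.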

35404 cells = test: MTT cell viability assay, patient-derived melanoma metastasized to brain; assay type: cell-based, human; details: read-out: Antiproliferative activity (IC50, μM) 35404 cells, 72 h treatment, up to 10 μM, mean±SD (n=4), IN = inactive

IC50 (35404 cells) [µM] | SMILES | Wound surface area (A375 cells [1]; 4 h of treatment, 3.5 μM (IC50), 0 h = 100%, control 76%) [%] | Inhibition of migration of A375 cells (A375 cells [1]) | Cell cycle arrest (A375 cells [2]; 24 h) | DNA fragmentation (sub-G1 DNA) (A375 cells [2]; 24 h, 5 x IC50 (17.5 μM)) | Cell cycle arrest (A375 cells [2]; 48 h and 72 h) | Sub-G1 DNA content relative to control (A375 cells [2]) | SI (selectivity index) [3]
– | Cc1cc(C(=O)/C(=C\c2cccc(F)c2)c2cccc(F)c2)c(C(=O)N2CCCCC2)c(=O)[nH]1 [Compound 7b, (Z)-4-(2,3-bis(3-fluorophenyl)acryloyl)-6-methyl-3-(piperidine-1-carbonyl)pyridin-2(1H)-one] | 93 | statistically significant inhibition of migration | transient G2 and/or M phase arrest | Statistically significant DNA fragmentation | substantial G1 arrest | statistically significant increases | –
– | COc1ccc(/C=C(\C(=O)c2cc(C)[nH]c(=O)c2C(=O)N2CCCCC2)c2ccc(OC)c(C)c2)cc1C [Compound 7c, (Z)-4-(2,3-bis(4-methoxy-3-methylphenyl)acryloyl)-6-methyl-3-(piperidine-1-carbonyl)pyridin-2(1H)-one] | – | statistically significant inhibition of migration | – | – | substantial G1 arrest | statistically significant increases | >2
0.4 ± 0.2 | Cc1cc(C(=O)/C(=C\c2ccc(C)c(Cl)c2)c2ccc(C)c(Cl)c2)c(C(=O)N2CCCCC2)c(=O)[nH]1 [Compound 7g, (Z)-4-(2,3-bis(3-chloro-4-methylphenyl)acryloyl)-6-methyl-3-(piperidine-1-carbonyl)pyridin-2(1H)-one] | – | – | – | – | – | – | >20
